Experiment: Toxicity liver stage against HepG2, at 10uM
Assay type: cell-based
Set-up: test concentration 10 uM, cell line HepG2-A16-CD81EGFP
Conditions: human, HepG2-A16-CD81EGFP cells; read-out: INHIBITION
Summary of the method: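 Uninfected HepG2-A16-CD81EGFP cells, 3 × 10^3 per well, 1536-well, plated on prespotted compound at 10 μM final, parasite-free screening media added to match infected plates; puromycin 10 μM positive, DMSO 0.5% negative; run in parallel with 48 h PbLuc assay at 37 °C, 5% CO2; viability by CellTiter-Glo luminescence, normalized to controls.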

Structure (SMILES) | cytotoxicity at 10 µM [%]
COCCC1CCCCN1C(=O)c1coc(COc2ccccc2F)n1 (stereo unspecified) | 3.97
Cc1noc(C)c1CN1CC[C@H]2C[C@H](c3ccncn3)O[C@@H]2C1 | -69.5
O=C(c1cccnc1N1CCCCC1)N1CCCC(n2cccn2)C1 (stereo unspecified) | -0.438
O=C(NCCN1CCC(c2cccs2)CC1)c1ccc(F)cc1Cl | -2.83
O=c1ccc2c([nH]1)CCC(NCc1ccc(F)cc1)C2 (stereo unspecified) | -1.87
CC(OCC(F)(F)F)C(=O)NCCN(C)C (stereo unspecified) | -3.17
COc1c(C2CCCN2CC(=O)Nc2ccncc2)c(C)nn1C (stereo unspecified) | -12.7
Cc1ccc(NC2CCN(C(=O)c3ccc(F)c(C)c3)CC2)nn1 | 2.37
Cc1ccc(CN2CCCC3(CCCC(=O)N3)C2)s1 (stereo unspecified) | -0.361
Fc1ccc(Oc2nccnc2C2CCN(C3CCOCC3)CC2)cc1 | -2.5
CC(=O)NCCOc1c(Cl)cccc1Cl | -8.87
COCCNc1ccc(CC2CCCN(Cc3c[nH]cn3)C2)nn1 (stereo unspecified) | -2.7
Cc1c(C(=O)N2CCC(N3CCCCC3)CC2)n(C)c2ccc(Cl)cc12 | -63.8
O=C([C@H]1CCCO1)N1CC[C@@H](O)[C@@H]1Cc1ccccc1 | 1.41
COc1cccc(S(=O)(=O)CCNCCn2cccn2)c1 | -4.96
Cc1ccc(C(=O)N2Cc3ccccc3C2)cc1N1CCNC1=O | -13.9
CS(=O)(=O)N1CCCC(c2nc(-c3ccccc3)c[nH]2)C1 (stereo unspecified) | 2.44
CN(C)C[C@H]1C[C@H](CO)CN(C(=O)c2cc(S(N)(=O)=O)ccc2F)C1 | 11.9
O=c1c2c[nH]c(N3CCCC3)nc-2cn1CCc1ccc(Cl)cc1 | 11.9
COCCN(Cc1nccs1)C(=O)c1c(C)cc(C)[nH]c1=O | 0.0773
O=C(NCC(F)(F)F)C(c1cccnc1)N1CCOCC1 (stereo unspecified) | 1.51

Structure (SMILES) | cytotoxicity at 10 µM [%]
CC(=O)Nn1c(C)cc(CN2CCCN(Cc3ccncc3)CC2)c1C | 5.63
Cc1cccc(C)c1Nc1noc2c1CN(C(=O)c1c[nH]nc1C)CC2 | 6.22
CC1CCN(C(=O)[C@H]2CC[C@@H]3[C@@H](CCN3Cc3nccs3)O2)CC1 | 4.62
Cn1ccnc1NC[C@@H]1CCC[C@@H]2CN(CC3CC3)C[C@@H]21 | 16
FC(F)(F)c1ccnc(N2C[C@H]3CCN(c4cccnc4)C[C@H]3C2)n1 | 6.88
CN(CC(C)(CO)CO)C(=O)Nc1cc(F)cc(Cl)c1 | -0.19
CCc1nnc(Sc2nn3cc(C)nc3s2)n1C | -3.64
Cc1ccccc1OCCC(=O)OC(C)C(=O)Nc1sccc1C(N)=O (stereo unspecified) | 19.4
COc1cc2c(cc1-c1nc3c(cnn3C(C)C)[nH]1)OCO2 | -6.85
Cc1nn(C)cc1Cn1c(=O)c(C)nc2ccccc21 | -1.21
CCc1ccc(S(=O)(=O)N2Cc3c(CN(C)C)nn(C)c3C2)cc1 | -106
CCN(C)c1ncnc2c1CCN(Cc1ccncc1)CC2 | -10.7
COC(=O)CCN1CCCC1c1ccccc1Cl (stereo unspecified) | 19.6
CC(C)N(C)Cc1cncc2c1CCN(Cc1ccoc1)C2 | -109
CCn1cc(CNC(=O)c2nn(CC)cc2Br)cn1 | 47.1
CC(C)Cc1nc(NC(=O)c2cc(-c3cccnc3)n[nH]2)n[nH]1 | 2.34
CC(C)(C)c1csc(CCNC(=O)[C@H](c2ccccc2)n2cnnn2)n1 | 2.07
Cc1ccc2oc(=O)n(CCC(=O)N3CCC4(CN(C)C(=O)O4)C3)c2c1 (stereo unspecified) | 1.66
O=C(C1CCC1)N1CCC2(CCCN2CC2CC2)CC1 | -2.45
CC[C@@H]1N(Cc2ccoc2)CCC[C@]12CCC(=O)N2CCOC | 11
Cn1ccnc1-c1cn(CCCc2nnc(N)s2)nn1 | 10

Structure (SMILES) | cytotoxicity at 10 µM [%]
CC(c1ccc(F)cc1)N1CCN(Cc2ccc(C#N)cc2)CC1 (stereo unspecified) | -6.17
CCc1cc(N(C)Cc2noc(C(C)C)n2)nc(N2CCOCC2)n1 | 0.515
Cc1noc([C@H]2COC[C@H]3CN(C(=O)Cc4ccsc4)C[C@H]32)n1 | -3.26
CC(C)(CNC(=O)Nc1cccc(-c2cccs2)c1)C(N)=O | -9.99
NS(=O)(=O)N1CCc2ccc(NC(=O)CCc3ccncc3)cc21 | 2.68
O=C(O)CCn1ccc(=O)c2ccccc21 | 0.148
COc1ncccc1CN1Cc2nccn2CC(Cn2cccn2)C1 (stereo unspecified) | -106
CC(C(N)=O)N1CCc2onc(-c3cccc(F)c3)c2C1 (stereo unspecified) | 3.38
Cc1ccc(C2CSCCN2C(=O)c2ccccn2)cc1 (stereo unspecified) | 2.04
COc1ccnc(N2CCC3(CCCN(C(C)C)C3=O)C2)n1 (stereo unspecified) | -8.7
CN1CCC2(CC1)CN(C(=O)c1onc3ccccc13)CCCN2C | 8.31
CC(C)NC(=O)N1CC(=O)c2sc(Nc3ccc(C#N)cc3)nc2C1 | -7.77
CCCc1nc(NCCCOC)c2c(n1)c(C)nn2CC | 24.6
CN(Cc1cnn(C)c1)C1CCCN(Cc2noc(C3CC3)n2)C1 (stereo unspecified) | -8.44
Cc1noc(C)c1CN1CCCC2(CCN(C(=O)NC3CC3)C2)C1 (stereo unspecified) | 7.25
C=C(C)COc1cccc(C(=O)N2CCC(O)(c3ccccc3)CC2)c1 | -44.9
Cc1cnc(C(=O)N2CCCC(c3nccn3Cc3cscn3)C2)cn1 (stereo unspecified) | -7.92
Cc1ccc(CN2C[C@@H]3[C@@H](C2)OCC(=O)N3Cc2ccncc2)s1 | -67.7
O=C1CCC[C@]2(CN(S(=O)(=O)N3CCCCC3)C[C@H]2c2cccnc2)N1 | -0.217
O=C(c1ccon1)N1CCCC(n2cncn2)C1 (stereo unspecified) | -8.51
CC(C)NC(=O)[C@@H]1CN(C)C[C@]12COc1ccc(F)cc1C2=O | 2.17

Structure (SMILES) | cytotoxicity at 10 µM [%]
CCCOc1cccc(C(=O)N2CCCC(n3cncn3)C2)c1 (stereo unspecified) | -4.39
CN(C)CC(=O)N1Cc2nc(C(=O)N3CCCN(C)CC3)oc2C1 | -105
Cc1nccc(CNC(=O)NCCC(=O)N2CCCc3ccccc32)n1 | -0.457
COCCn1ccnc1C1CCN(C(=O)c2cccc(COC)n2)CC1 | 1.62
CN(Cc1cnn(C)c1)C(=O)NCc1nnc2n1CCC2 | -4.1
Cc1cc(C)n(CC2CCCN2CC(=O)N(C)Cc2ccc(C)o2)n1 (stereo unspecified) | -15.4
CNc1cc(N2CCCC2CNCc2cnc(C)cn2)ncn1 (stereo unspecified) | -4.51
COC(=O)Cn1c(=O)[nH]c2cn(-c3ccc(C)cc3)c(=O)n21 | 0.413
CC(C)CCN1C[C@@H]2C[C@H](C(=O)N3CCCC3)[C@H](C1)O2 | 4.82
CN(C)C(CNC(=O)c1ccnc(-n2cncn2)c1)c1ccccc1 (stereo unspecified) | -130
COC[C@H]1CC[C@@H]2[C@@H](CCN2Cc2ccco2)O1 | -137
CNC(=O)CN1CCOCC2(C1)CN(C(=O)CC(C)C)CCO2 (stereo unspecified) | 3.94
CN(Cc1cccc(F)c1)Cc1nc2c(cnn2C)c(=O)[nH]1 | -2.8
COCCN1CCC2(COCc3cnc(N(C)C)nc32)C1 (stereo unspecified) | 1.39
C[C@@H]1CN(Cc2ccc(C(F)(F)F)cc2F)CC[C@]1(C)O | 4.54
CCCc1nc(CNC(=O)Cc2csc(C)n2)cs1 | -10.6
Clc1ccc2c(c1)C=C(CNC1CCc3ncnn3C1)CO2 (stereo unspecified) | -1.19
CCc1nc(N2CCN(Cc3ncccc3C)CC2)c2cnn(C)c2n1 | -6.46

Reference: ChEMBL document CHEMBL4513216, “Probing the Open Global Health Chemical Diversity Library for Multistage-Active Starting Points for Next-Generation Antimalarials” (ACS Infect Dis, 2020)
